Each block holds one compound with its values, some of them ahead of it.
Columns and labels:
[1] = biological target: T1, M-phase inducer phosphatase 1 (Homo sapiens) (UniProt P30304); assay: (§1) Inhibitory activity tested against cell division cycle 25A (assay using fluorescein diphosphate (FDP) as substrate)
T1 sequence (whole entry): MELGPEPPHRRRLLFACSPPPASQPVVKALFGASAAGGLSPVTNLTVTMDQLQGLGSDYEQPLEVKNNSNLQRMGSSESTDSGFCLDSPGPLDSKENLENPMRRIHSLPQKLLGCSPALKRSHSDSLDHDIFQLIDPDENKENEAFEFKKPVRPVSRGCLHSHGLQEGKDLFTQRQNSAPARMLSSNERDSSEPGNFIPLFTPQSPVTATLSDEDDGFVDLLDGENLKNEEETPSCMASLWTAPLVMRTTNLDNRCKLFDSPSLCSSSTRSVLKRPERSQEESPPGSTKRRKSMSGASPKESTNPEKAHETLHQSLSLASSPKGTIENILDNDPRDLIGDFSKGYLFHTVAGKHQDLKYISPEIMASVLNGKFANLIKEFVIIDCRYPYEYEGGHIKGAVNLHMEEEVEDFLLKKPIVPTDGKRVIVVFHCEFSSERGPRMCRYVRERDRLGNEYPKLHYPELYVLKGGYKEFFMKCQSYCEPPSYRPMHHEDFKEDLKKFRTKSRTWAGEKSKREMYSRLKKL
In short: (§2)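 Recombinant human GST-Cdc25A fusion protein, each batch calibrated so that FDP was dephosphorylated linearly over 20 min. Fluorescein diphosphate was the substrate. Reactions ran 15 min at 25 °C in the dark and were stopped with sodium orthovanadate. Fluorescein monophosphate was read at 485 nm excitation and 530 nm emission. IC50 came from at least two independent runs, each in triplicate.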

HT-29 [2] = assay: Inhibition of colon cancer in HT-29 cancer cell lines; assay type: functional; conditions: Homo sapiens
In short: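 Soft agar clonogenic assay of anchorage-independent growth, using HT-29 colon and A549 lung adenocarcinoma cells. The value is the compound concentration that cut colony number to 50% of control.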

OVCAR-3 [3] = assay: Inhibition of Ovarian cancer in OVCAR-3 cancer cell lines; assay type: functional; conditions: Homo sapiens
NCI-H23 = assay: Growth inhibitory activity was determined against NCI-H23 cancer cell line of non-small cell lung cancer; assay type: functional, Homo sapiens; conditions: Homo sapiens, NCI-H23
In short: (§3)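 NCI 60 human tumour cell line screen run at the National Cancer Institute. Cell growth and viability read with the protein stain sulforhodamine B, which binds basic amino acids of cells left attached after washing. […] MG MID is the mean GI50 calculated over all panels.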

[4] = biological target: Receptor-type tyrosine-protein phosphatase C, CD45 (Homo sapiens) (UniProt P08575); assay: Inhibitory activity tested against human CD45 receptor-type tyrosine-protein phosphatase C
Chain of Receptor-type tyrosine-protein phosphatase C, CD45 (Homo sapiens) (P08575 whole entry, looked up): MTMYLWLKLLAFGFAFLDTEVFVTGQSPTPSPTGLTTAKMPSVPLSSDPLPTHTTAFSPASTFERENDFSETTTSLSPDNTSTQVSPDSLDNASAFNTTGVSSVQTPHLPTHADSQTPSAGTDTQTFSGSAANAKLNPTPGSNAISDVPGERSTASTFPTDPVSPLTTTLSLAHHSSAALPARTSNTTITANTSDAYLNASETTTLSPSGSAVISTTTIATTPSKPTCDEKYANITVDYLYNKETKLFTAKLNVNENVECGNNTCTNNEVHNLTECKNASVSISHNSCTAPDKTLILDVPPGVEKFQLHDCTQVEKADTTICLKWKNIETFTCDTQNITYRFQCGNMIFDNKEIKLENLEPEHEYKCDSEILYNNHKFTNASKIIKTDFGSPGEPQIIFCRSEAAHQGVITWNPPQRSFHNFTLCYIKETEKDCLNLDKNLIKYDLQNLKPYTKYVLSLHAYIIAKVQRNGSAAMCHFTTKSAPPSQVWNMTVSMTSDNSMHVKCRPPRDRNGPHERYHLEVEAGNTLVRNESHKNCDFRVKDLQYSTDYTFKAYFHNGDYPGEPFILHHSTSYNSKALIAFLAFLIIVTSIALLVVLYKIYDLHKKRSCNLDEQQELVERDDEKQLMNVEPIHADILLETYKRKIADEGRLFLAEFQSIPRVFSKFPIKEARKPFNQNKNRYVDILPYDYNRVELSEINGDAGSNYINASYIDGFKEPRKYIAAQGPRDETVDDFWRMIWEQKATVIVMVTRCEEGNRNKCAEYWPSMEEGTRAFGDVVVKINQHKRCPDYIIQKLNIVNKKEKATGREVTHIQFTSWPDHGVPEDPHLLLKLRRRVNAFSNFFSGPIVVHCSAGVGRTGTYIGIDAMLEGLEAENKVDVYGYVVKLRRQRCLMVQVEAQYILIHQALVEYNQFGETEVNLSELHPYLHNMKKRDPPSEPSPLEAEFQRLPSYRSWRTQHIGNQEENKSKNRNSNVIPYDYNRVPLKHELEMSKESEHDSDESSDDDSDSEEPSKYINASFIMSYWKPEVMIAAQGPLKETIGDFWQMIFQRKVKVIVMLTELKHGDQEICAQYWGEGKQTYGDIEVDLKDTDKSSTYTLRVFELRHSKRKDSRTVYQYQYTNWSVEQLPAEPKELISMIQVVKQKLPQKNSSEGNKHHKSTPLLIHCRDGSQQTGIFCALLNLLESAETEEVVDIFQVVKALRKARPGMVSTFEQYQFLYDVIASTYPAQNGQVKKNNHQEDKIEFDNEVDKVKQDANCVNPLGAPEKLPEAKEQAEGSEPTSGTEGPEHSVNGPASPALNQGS

NCI-H522 = assay: Growth inhibitory activity was determined against NCI-H522 cancer cell line of non-small cell lung cancer; assay type: functional; conditions: Homo sapiens; in short: as §3
LOX IMVI = assay: Growth inhibitory activity was determined against LOX IMVI cancer cell line of melanoma; assay type: functional, Homo sapiens; conditions: Homo sapiens, LOX IMVI; in short: as §3
PC-3 [5] = assay: Inhibition of Prostate cancer in PC-3 cancer cell lines; assay type: functional; conditions: Homo sapiens
U-251 = assay: Growth inhibitory activity was determined against U-251 cancer cell line of CNS cancer; assay type: functional; conditions: Homo sapiens; in short: as §3
[6] = biological target: T1, M-phase inducer phosphatase 1 (Homo sapiens); assay: Inhibitory activity tested against cell division cycle 25A (assay using p-nitro phenyl phosphate (pNPP) as substrate)
COLO 205 = assay: Growth inhibitory activity was determined against COLO 205 cancer cell line colon cancer; assay type: functional, Homo sapiens; conditions: Homo sapiens, COLO 205; in short: as §3
SN12C [7] = assay: Inhibition of Renal cancer in SN12C cancer cell lines; assay type: functional; conditions: Homo sapiens
SF-268 = assay: Growth inhibitory activity was determined against SF-268 cancer cell line of CNS cancer; assay type: functional; conditions: Homo sapiens; in short: as §3
A549 = assay: Growth inhibitory activity was determined against A549/ATCC cancer cell line of non-small cell lung cancer; assay type: functional, Homo sapiens; conditions: Homo sapiens, A549; in short: as §3
786-0 [8] = assay: Inhibition of Renal cancer in 786-0 cancer cell lines; assay type: functional; conditions: Homo sapiens
OVCAR-8 [9] = assay: Inhibition of Ovarian cancer in OVCAR-8 cancer cell lines; assay type: functional; conditions: Homo sapiens
T47D [10] = assay: Inhibition of Breast cancer in T-47D cancer cell lines; assay type: functional; conditions: Homo sapiens
UO-31 [11] = assay: Inhibition of Renal cancer in UO-31 cancer cell lines; assay type: functional; conditions: Homo sapiens
SK-MEL-5 [12] = assay: Growth inhibitory activity was determined against SK-MEL-5 cancer cell line of melanoma; assay type: functional, Homo sapiens; conditions: Homo sapiens, SK-MEL-5; in short: as §3
SF-539 = assay: Growth inhibitory activity was determined against SF-539 cancer cell line of CNS cancer; assay type: functional; conditions: Homo sapiens; in short: as §3
NCI/ADR-RES [13] = assay: Inhibition of Breast cancer in NCI/ADR-RES cancer cell lines; assay type: functional; conditions: Homo sapiens
HCC 2998 = assay: Growth inhibitory activity was determined against HCC2998 cancer cell line colon cancer; assay type: functional, Homo sapiens; conditions: Homo sapiens, HCC 2998; in short: as §3
BT-549 (Homo sapiens) [14] = assay: Inhibition of Breast cancer in BT-549 cancer cell lines
PC-3 [15] = assay: Growth inhibitory activity was determined against PC-3 cancer cell line of Prostate cancer; assay type: functional; conditions: Homo sapiens; in short: as §3
HT-29 [16] = assay: Growth inhibitory activity was determined against HT-29 cancer cell line colon cancer; assay type: functional, Homo sapiens; conditions: Homo sapiens, HT-29; in short: as §3
OVCAR-3 [17] = assay: Growth inhibitory activity was determined against OVCAR-3 cancer cell line of Ovarian cancer; assay type: functional; conditions: Homo sapiens; in short: as §3
OVCAR-8 [18] = assay: Growth inhibitory activity was determined against OVCAR-8 cancer cell line of Ovarian cancer; assay type: functional; conditions: Homo sapiens; in short: as §3
UO-31 [19] = assay: Growth inhibitory activity was determined against UO-31 cancer cell line of Renal cancer; assay type: functional; conditions: Homo sapiens; in short: as §3
NCI/ADR-RES [20] = assay: Growth inhibitory activity was determined against NCI/ADR-RES cancer cell line of Breast cancer; assay type: functional, Homo sapiens; conditions: Homo sapiens, NCI/ADR-RES; in short: as §3
SK-MEL-5 [21] = assay: Growth inhibitory activity was determined against SK-MEL-5 cancer cell line of melanom; assay type: functional; conditions: Homo sapiens; in short: as §3
786-0 [22] = assay: Growth inhibitory activity was determined against 786-0 cancer cell line of Renal cancer; assay type: functional; conditions: Homo sapiens; in short: as §3
SN12C [23] = assay: Growth inhibitory activity was determined against SN12C cancer cell line of Renal cancer; assay type: functional; conditions: Homo sapiens; in short: as §3
[24] = biological target: T2, M-phase inducer phosphatase 1 (Homo sapiens, UniProt P30304); assay: as §1
T2 sequence (P30304 whole entry): T1 sequence (whole entry)
In short: as §2, with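 “orthovanadate.” for “orthovanadate. Fluorescein monophosphate was read at 485 nm excitation and 530 nm emission.”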

BT-549 (Homo sapiens) [25] = assay: Growth inhibitory activity was determined against BT-549 cancer cell line of Breast cancer; conditions: Homo sapiens, BT-549
T47D [26] = assay: Growth inhibitory activity was determined against T-47D cancer cell line of Breast cancer; assay type: functional, Homo sapiens; conditions: Homo sapiens, T47D; in short: as §3

IC50 [1]: 2.5 µM | GI50 (HT-29 [2]): 6.49 µM | GI50 (OVCAR-3 [3]): 6.77 µM | GI50 (NCI-H23): 7.4 µM | IC50 [4]: 13.2 µM | GI50 (NCI-H522): 17.3 µM | GI50 (PC-3 [5]): 6.34 µM | GI50 (U-251): 5.53 µM | IC50 [6]: 9.3 µM | GI50 (COLO 205): 5.92 µM | GI50 (A549): 7.33 µM | GI50 (786-0 [8]): 8.69 µM | GI50 (OVCAR-8 [9]): 5.53 µM | GI50 (T47D [10]): 8.22 µM | GI50 (SK-MEL-5 [12]): 8.83 µM | GI50 (HCC 2998): 4.31 µM | GI50 (BT-549 (Homo sapiens) [14]): 5.75 µM
SMILES: C/C(=C\CCCC#N)[C@H]1CC[C@]2(C)[C@@H]([C@H](C)CCCC(C)C)CC[C@H]2[C@@H]1CC(=O)O
GI50 (LOX IMVI): 5.91 µM | GI50 (SN12C [7]): 7.73 µM | GI50 (SF-268): 16.6 µM | GI50 (UO-31 [11]): 9.55 µM | GI50 (SF-539): 10.5 µM | GI50 (NCI/ADR-RES [13]): 6.44 µM

GI50 (PC-3 [15]): 16 µM | GI50 (HT-29 [16]): 15.7 µM | GI50 (OVCAR-3 [17]): > 25 µM | GI50 (NCI-H23): 19 µM | GI50 (NCI-H522): > 25 µM | GI50 (OVCAR-8 [18]): 13.5 µM | GI50 (U-251): 14 µM | GI50 (SK-MEL-5 [21]): > 25 µM | GI50 (COLO 205): > 25 µM | GI50 (786-0 [22]): 18.5 µM | GI50 (A549): 10.8 µM | IC50 [24]: 5.9 µM | GI50 (BT-549 (Homo sapiens) [25]): 13 µM | GI50 (T47D [26]): 16.9 µM | GI50 (HCC 2998): 18.8 µM
SMILES: CC(C)CCC[C@@H](C)[C@H]1CC[C@H]2[C@H](CC(=O)O)[C@@H]([C@@]3(C)CCCCC3=O)CC[C@]12C
GI50 (LOX IMVI): 16.7 µM | GI50 (UO-31 [19]): > 25 µM | GI50 (NCI/ADR-RES [20]): 14.6 µM | GI50 (SF-268): > 25 µM | GI50 (SN12C [23]): 13.4 µM | GI50 (SF-539): > 25 µM

— ChEMBL document CHEMBL1134845, “Syntheses and biological activities of a novel group of steroidal derived inhibitors for human Cdc25A protein phosphatase” (J Med Chem, 2001)
